Converted amounts (≈) assume the structure as drawn.
Columns and labels:
[1] = tested on: Naegleria fowleri; assay: Anti-ameobic activity against Naegleria fowleri Nf69 (ATCC 30215) trophozoites assessed as inhibition of amoeba growth incubated for 48 hrs by CellTiter-Glo assay; type: functional, organism-based
In short: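 Axenic Nf69 trophozoites were seeded at 1 × 10^4 cells/mL in Nelson's complete medium with 10% heat-inactivated FBS. Compound was added at 20 to 0.375 μM (lower ranges for very potent compounds), with vehicle controls, for 48 h at 37 °C and 5% CO2. CellTiter-Glo luminescence gave % growth inhibition versus controls, and triplicate means were fitted to dose–response curves for EC50.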

[2] = tested on: SH-SY5Y; assay: Cytotoxicity against human SH-SY5Y cells assessed as reduction in cell viability incubated for 72 hrs by CellTiter-Glo assay; type: toxicity, cell-based; details: sh-sy5y, 72 h
In short: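 SH-SY5Y cells at 2000 per well attached overnight at 37 °C. Compound from 20 mM DMSO stocks was added in triplicate as a dose series starting at 20 μM, with doxorubicin as positive control.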

[3] = Selectivity index, ratio of CC50 for cytotoxicity against human SH-SY5Y cells to EC50 for anti-amoebic activity against Naegleria fowleri Nf69 (ATCC 30215) assessed as inhibition of amoeba growth; type: toxicity, cell-based; details: for selectivity ratio: SH-SY5Y cells, read-out: Ratio CC50/EC50
[4] = Kinetic solubility of compound at pH 7.4 incubated for 24 hrs by HPLC analysis; type: physicochemical; details: buffer, pH 7.4, read-out: Kinetic_solubility
[5] = Metabolic stability in CD-1 mouse liver microsomes assessed as half-life incubated for 60 mins by LC-MS/MS analysis; type: ADME, Microsome; details: 1 h
In short: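 Half-life measured in CD-1 mouse liver microsomes with NADPH over a 60 min exposure.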

[6] = Naegleria fowleri, Nf69 (ATCC 30215), 48 h

Structure (SMILES)	EC50 [1, 6]	CC50 [2]	other results
CN1CCC[C@H]2c3nc4cc(C(F)(F)F)ccc4c(=O)n3CC[C@H]21 (racemic)	6.9 µM	> 20 µM	
CN1CCC[C@H]2c3nc4ccc(F)cc4c(=O)n3CC[C@H]21 (racemic)	> 10 µM		
COc1ccc2c(=O)n3c(nc2c1)[C@H]1CCCN(C)[C@@H]1CC3 (racemic)	1.5 µM	> 20 µM	
COc1cc2nc3n(c(=O)c2cc1Cl)CC[C@@H]1[C@@H]3CCCN1C (racemic)	0.43 µM	> 20 µM	
O=c1c2cc(Cl)c(Cl)cc2nc2n1CC[C@@H]1[C@@H]2CCCN1Cc1ccccc1 (racemic)	0.72 µM	> 20 µM	
CN1CCC[C@H]2c3nc4cccc(Cl)c4c(=O)n3CC[C@H]21 (racemic)	> 10 µM		
O=c1c2cc(Cl)c(Cl)cc2nc2n1CC[C@H]1NCCC[C@H]21 (racemic)	1.6 µM	> 20 µM	
COc1cc2nc3n(c(=O)c2cc1Cl)CC[C@H]1[C@H]3CCCN1CC(C)C	0.027 µM	1 µM	selectivity ratio [3]: 38; solubility kinetic at 24 h [4]: 2.6 µM (≈ 0.977 µg/mL)
CN1CCC[C@H]2c3nc4ccccc4c(=O)n3CC[C@H]21 (racemic)	> 10 µM		
Cc1cccc2nc3n(c(=O)c12)CC[C@@H]1[C@@H]3CCCN1C (racemic)	> 10 µM	> 20 µM	
O=c1c2cc(Cl)c(Cl)cc2nc2n1CC[C@@H]1[C@@H]2CCCN1Cc1cccnc1 (racemic)	0.0002 µM	> 20 µM	t1/2 [5]: 21.9 min
CC(C)OCCN1CCC[C@@H]2c3nc4cc(Cl)c(Cl)cc4c(=O)n3CC[C@H]21 (racemic)	0.0004 µM	> 20 µM	t1/2 [5]: 9.8 min
CC(C)NCCN1CCC[C@@H]2c3nc4cc(Cl)c(Cl)cc4c(=O)n3CC[C@H]21 (racemic)	0.13 µM	6.4 µM	selectivity ratio [3]: 49
CC(C)N1CCC[C@@H]2c3nc4cc(Cl)c(Cl)cc4c(=O)n3CC[C@H]21 (racemic)	0.04 µM	> 20 µM	t1/2 [5]: 41.1 min
Cc1ccc2nc3n(c(=O)c2c1)CC[C@@H]1[C@H]3CCCN1C (racemic)	2.8 µM	> 20 µM	
CN1CCC[C@H]2c3nc4ccc(Cl)cc4c(=O)n3CC[C@@H]21	4 µM		selectivity ratio [3]: > 5
CN1CCC[C@H]2c3nc4ccc(C(F)(F)F)cc4c(=O)n3CC[C@@H]21	4.3 µM		selectivity ratio [3]: > 4.7
O=C(c1ccccc1)N1CCC[C@@H]2c3nc4cc(Cl)c(Cl)cc4c(=O)n3CC[C@H]21 (racemic)	> 10 µM	> 20 µM	
CN1CCC[C@H]2c3nc4ccc(Cl)cc4c(=O)n3CC[C@H]21 (racemic)	2.2 µM		
CN1CCC[C@@H]2c3nc4cc(Cl)ccc4c(=O)n3CC[C@H]21 (racemic)	6 µM	> 20 µM	
CN(C)CC(=O)N1CCC[C@@H]2c3nc4cc(Cl)c(Cl)cc4c(=O)n3CC[C@H]21 (racemic)	0.72 µM	> 20 µM	

Structure (SMILES)	EC50 [1, 6]	CC50 [2]	other results
CN1CCC[C@H]2c3nc4cc(-c5ccccc5)c(Cl)cc4c(=O)n3CC[C@H]21 (racemic)	3.4 µM	> 20 µM	
CN1CCC[C@@H]2c3nc4ccc(F)cc4c(=O)n3CC[C@H]21 (racemic)	> 10 µM	> 20 µM	
O=c1c2cc(Cl)c(Cl)cc2nc2n1CC[C@@H]1[C@@H]2CCCN1Cc1ccncc1 (racemic)	0.48 µM	> 20 µM	
COc1cc2nc3n(c(=O)c2cc1Cl)CC[C@@H]1[C@@H]3CCCN1CC(C)C (racemic)		1.8 µM	Ratio CC50/EC50 [3]: 10.6; EC50 [1]: 0.17 µM
COc1cc(Cl)cc2c(=O)n3c(nc12)[C@H]1CCCN(C)[C@@H]1CC3 (racemic)	> 10 µM	> 20 µM	
CN(C)C(=O)CN1CCC[C@@H]2c3nc4cc(Cl)c(Cl)cc4c(=O)n3CC[C@H]21 (racemic)	0.3 µM	> 20 µM	
CN1CCC[C@@H]2c3nc4cccc(Cl)c4c(=O)n3CC[C@H]21 (racemic)	> 10 µM	> 20 µM	
CN1CCC[C@H]2c3nc4cc(Cl)c(Cl)cc4c(=O)n3CC[C@H]21 (racemic)	0.26 µM		
CC(C)CN1CCC[C@@H]2c3nc4cc(Cl)c(Cl)cc4c(=O)n3CC[C@H]21 (racemic)	0.007 µM	> 20 µM	t1/2 [5]: 19.7 min
CN1CCC[C@H]2c3nc4ccc(C#N)cc4c(=O)n3CC[C@H]21 (racemic)	2.1 µM	> 20 µM	
CN1CCC[C@H]2c3nc4cc(Cl)c(Cl)cc4c(=O)n3CC[C@@H]21	2.6 µM		selectivity ratio [3]: > 7.7
O=c1c2cc(Cl)c(Cl)cc2nc2n1CC[C@@H]1[C@@H]2CCCN1Cc1cnccn1 (racemic)	0.05 µM	> 20 µM	
CN1CCC[C@H]2c3nc4cc(F)ccc4c(=O)n3CC[C@H]21 (racemic)	> 10 µM		
CN(C)CCN1CCC[C@@H]2c3nc4cc(Cl)c(Cl)cc4c(=O)n3CC[C@H]21 (racemic)	0.18 µM	8 µM	selectivity ratio [3]: 44
COc1cc2nc3n(c(=O)c2cc1C#N)CC[C@@H]1[C@@H]3CCCN1C (racemic)	3.8 µM	> 20 µM	
COCCN1CCC[C@@H]2c3nc4cc(Cl)c(Cl)cc4c(=O)n3CC[C@H]21 (racemic)	0.023 µM	10 µM	selectivity ratio [3]: 435; t1/2 [5]: 17 min
CN1CCC[C@@H]2c3nc4cc(Cl)c(C(F)(F)F)cc4c(=O)n3CC[C@H]21 (racemic)	0.34 µM		
CN1CCC[C@@H]2c3nc4cnccc4c(=O)n3CC[C@H]21 (racemic)	> 10 µM		
O=C(C1CCOCC1)N1CCC[C@@H]2c3nc4cc(Cl)c(Cl)cc4c(=O)n3CC[C@H]21 (racemic)	> 10 µM	> 20 µM	
CC(C)(C)C(=O)N1CCC[C@@H]2c3nc4cc(Cl)c(Cl)cc4c(=O)n3CC[C@H]21 (racemic)	> 10 µM	> 20 µM	
O=c1c2cc(Cl)c(Cl)cc2nc2n1CC[C@@H]1[C@@H]2CCCN1Cc1ccccn1 (racemic)	2.53 µM	> 20 µM	

Structure (SMILES)	EC50 [1, 6]	CC50 [2]	other results
O=c1c2cc(Cl)c(Cl)cc2nc2n1CC[C@@H]1[C@@H]2CCCN1CC1CCOCC1 (racemic)	0.007 µM	> 20 µM	t1/2 [5]: 67.2 min
Cc1ccc2nc3n(c(=O)c2c1)CC[C@@H]1[C@@H]3CCCN1C (racemic)	3.1 µM		
CN1CCC[C@@H]2c3nc4cc(C(F)(F)F)ccc4c(=O)n3CC[C@H]21 (racemic)	0.99 µM		
CN1CCC[C@@H]2c3nc4ccc(C#N)cc4c(=O)n3CC[C@H]21 (racemic)	0.67 µM		
COc1cc(Cl)cc2c(=O)n3c(nc12)[C@@H]1CCCN(C)[C@@H]1CC3 (racemic)	> 10 µM		
Cc1cccc2nc3n(c(=O)c12)CC[C@@H]1[C@H]3CCCN1C (racemic)	> 10 µM		
COc1cc2nc3n(c(=O)c2cc1Cl)CC[C@@H]1[C@@H]3CCCN1CC(C)C		> 20 µM	Ratio CC50/EC50 [3]: > 32.3; EC50 [1]: 0.62 µM
O=C(N1CCOCC1)N1CCC[C@@H]2c3nc4cc(Cl)c(Cl)cc4c(=O)n3CC[C@H]21 (racemic)	> 10 µM	> 20 µM	
CN1CCC[C@H]2c3nc4ccc(C(F)(F)F)cc4c(=O)n3CC[C@H]21 (racemic)	0.95 µM		
COc1ccc2c(=O)n3c(nc2c1)[C@@H]1CCCN(C)[C@@H]1CC3 (racemic)	1.8 µM		
CN1CCC[C@H]2c3nc4cc(Cl)ccc4c(=O)n3CC[C@H]21 (racemic)	> 10 µM		
CN1CCC[C@@H]2c3nc4cc(F)ccc4c(=O)n3CC[C@H]21 (racemic)	> 10 µM	> 20 µM	
COc1cc2nc3n(c(=O)c2cc1Cl)CC[C@@H]1[C@H]3CCCN1C (racemic)	0.38 µM		
COc1ccc2nc3n(c(=O)c2c1)CC[C@@H]1[C@@H]3CCCN1C (racemic)	7.3 µM		
COc1ccc2nc3n(c(=O)c2c1)CC[C@@H]1[C@H]3CCCN1C (racemic)	> 10 µM	> 20 µM	
CN1CCC[C@H]2c3nc4cnccc4c(=O)n3CC[C@H]21 (racemic)	> 10 µM		
CN1CCC[C@H]2c3nc4cc(Cl)c(C(F)(F)F)cc4c(=O)n3CC[C@H]21 (racemic)	0.27 µM	> 20 µM	
CN1CCC[C@@H]2c3nc4ccccc4c(=O)n3CC[C@H]21 (racemic)	> 10 µM	> 20 µM	
O=c1c2cc(Cl)c(Cl)cc2nc2n1CC[C@@H]1[C@@H]2CCCN1CC1CC1 (racemic)	0.002 µM	4.8 µM	selectivity ratio [3]: 2400; t1/2 [5]: 18.3 min
CN1CCC[C@@H]2c3nc4cc(-c5ccccc5)c(Cl)cc4c(=O)n3CC[C@H]21 (racemic)	2.1 µM	9.4 µM	
